# Assay results taken from ChEMBL document CHEMBL4043283, “Discovery and Preclinical Development of IIIM-290, an Orally Active Potent Cyclin-Dependent Kinase Inhibitor” (J Med Chem, 2018).
# Calls of active or inactive are those of the source. No cut-off for these calls is given here.
# Tests used:
# [1] = system: Liver; experiment: Intrinsic clearance in human liver S9 fraction assessed per mg of protein preincubated for 5 mins followed by NADPH addition measured after 30 mins by LC-MS/MS analysis; type: ADME, tissue-based; conditions: s9, 0.5 h
# [2] = Acute toxicity in po dosed Wistar rat assessed as mortality; type: organism-based; conditions: in vivo
# [3] = target: CDK3/Cyclin E (Homo sapiens, UniProt Q00526); experiment: Inhibition of CDK3/cyclin E (unknown origin) after 30 mins in presence of [33P]-gamma-ATP by filter binding assay; type: protein-complex assay
# CDK3/Cyclin E, sequence (P24864 whole entry): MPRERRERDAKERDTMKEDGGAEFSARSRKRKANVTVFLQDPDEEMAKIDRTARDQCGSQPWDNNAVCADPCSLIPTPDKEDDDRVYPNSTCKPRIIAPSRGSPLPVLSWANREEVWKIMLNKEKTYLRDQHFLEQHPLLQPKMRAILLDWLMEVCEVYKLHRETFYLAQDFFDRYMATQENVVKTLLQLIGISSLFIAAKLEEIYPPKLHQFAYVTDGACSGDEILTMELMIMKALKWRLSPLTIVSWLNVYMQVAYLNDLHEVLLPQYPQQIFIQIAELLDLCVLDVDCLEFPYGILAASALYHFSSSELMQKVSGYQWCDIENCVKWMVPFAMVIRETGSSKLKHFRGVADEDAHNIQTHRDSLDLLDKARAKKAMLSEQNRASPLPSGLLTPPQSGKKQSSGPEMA
# CDK3/Cyclin E, sequence (Q00526 whole entry): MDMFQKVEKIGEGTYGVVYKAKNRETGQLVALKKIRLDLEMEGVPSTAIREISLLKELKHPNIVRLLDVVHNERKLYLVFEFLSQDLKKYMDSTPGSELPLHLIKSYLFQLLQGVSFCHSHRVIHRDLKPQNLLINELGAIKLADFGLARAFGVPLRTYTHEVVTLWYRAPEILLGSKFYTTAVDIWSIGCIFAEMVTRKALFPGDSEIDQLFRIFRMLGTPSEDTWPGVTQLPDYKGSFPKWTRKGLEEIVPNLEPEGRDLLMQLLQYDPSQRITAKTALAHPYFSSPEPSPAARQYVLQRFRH
# [4] = system: A549; experiment: Growth inhibition of human A549 cells after 48 hrs by MTT assay; type: functional; conditions: A549, 48 h
# Procedure, shortened: (§1)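 Cancer cell lines sourced from the National Cancer Institute (USA). Cells kept in appropriate growth medium at 37 °C, 95% humidity, 5% CO2. Antiproliferation read by tetrazolium (MTT) assay. GI50 values were determined only for compounds selected after an initial single-concentration screen.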
# [5] = system: MIA PaCa-2; experiment: Induction of apoptosis in human MIAPaCa2 cells at 1.5 uM after 24 hrs by propidium iodide staining-based flow cytometric method relative to control; type: functional
# [6] = Chemical stability of compound in phosphate buffer at pH 4 assessed as parent compound remaining at 120 ug/ml after 24 hrs by HPLC method; type: physicochemical; conditions: read-out: Stability
# [7] = Growth inhibition of human FR2 cells after 48 hrs by MTT assay; type: cell-based
# Procedure, shortened: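 fR2 is a normal epithelial line of ECACC type. Cells were grown in appropriate medium at 37 °C, 95% humidity, 5% CO2. Antiproliferative effect measured by MTT assay, with GI50 values derived from concentration-response testing.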
# [8] = target: CDK9/Cyclin K (Homo sapiens, UniProt P50750); experiment: Inhibition of CDK9/cyclin K (unknown origin) after 30 mins in presence of [33P]-gamma-ATP by filter binding assay; type: protein-complex assay
# CDK9/Cyclin K, sequence (P50750 whole entry): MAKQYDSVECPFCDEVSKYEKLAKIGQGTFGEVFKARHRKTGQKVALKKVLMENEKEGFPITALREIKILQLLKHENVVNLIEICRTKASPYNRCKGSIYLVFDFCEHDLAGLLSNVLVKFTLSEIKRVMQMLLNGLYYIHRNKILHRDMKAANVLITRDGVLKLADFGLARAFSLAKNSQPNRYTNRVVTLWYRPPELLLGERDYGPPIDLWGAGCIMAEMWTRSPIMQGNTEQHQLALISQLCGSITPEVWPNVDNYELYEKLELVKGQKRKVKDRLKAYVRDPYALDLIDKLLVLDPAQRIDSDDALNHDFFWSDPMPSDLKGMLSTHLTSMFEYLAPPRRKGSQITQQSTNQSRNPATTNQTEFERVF
# CDK9/Cyclin K, sequence (O75909 whole entry, further chain): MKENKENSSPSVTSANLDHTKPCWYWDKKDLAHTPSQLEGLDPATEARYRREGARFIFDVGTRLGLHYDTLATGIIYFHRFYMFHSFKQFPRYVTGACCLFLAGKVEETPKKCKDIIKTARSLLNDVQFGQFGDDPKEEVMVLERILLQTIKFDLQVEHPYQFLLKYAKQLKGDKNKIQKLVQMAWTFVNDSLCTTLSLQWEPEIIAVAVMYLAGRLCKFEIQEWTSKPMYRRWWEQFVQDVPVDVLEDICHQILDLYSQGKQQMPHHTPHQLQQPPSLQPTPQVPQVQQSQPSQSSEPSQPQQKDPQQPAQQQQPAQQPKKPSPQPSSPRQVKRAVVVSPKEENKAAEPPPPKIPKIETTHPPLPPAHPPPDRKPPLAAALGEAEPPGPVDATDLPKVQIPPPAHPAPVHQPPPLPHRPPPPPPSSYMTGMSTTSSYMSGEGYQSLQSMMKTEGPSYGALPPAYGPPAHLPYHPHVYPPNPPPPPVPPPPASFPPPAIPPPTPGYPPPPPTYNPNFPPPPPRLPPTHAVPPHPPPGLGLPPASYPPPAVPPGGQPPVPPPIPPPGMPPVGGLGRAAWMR
# [9] = Half life in monkey liver S9 fraction preincubated for 5 mins followed by NADPH addition measured after 30 mins by LC-MS/MS analysis; type: ADME, tissue-based, Macaca mulatta; conditions: rhesus monkey
# [10] = Ratio of Cmax in BALB/c mouse at 30 mg/kg, po to GI50 for human MIAPaCa2 cells
# [11] = target: Cytochrome P450 2C19 (Homo sapiens, UniProt P33261); experiment: Inhibition of human CYP2C19 using fluorogenic substrate preincubated with co-factor for 10 mins followed by enzyme-substrate addition by fluorometric method; type: ADME
# Cytochrome P450 2C19, sequence (P33261 whole entry): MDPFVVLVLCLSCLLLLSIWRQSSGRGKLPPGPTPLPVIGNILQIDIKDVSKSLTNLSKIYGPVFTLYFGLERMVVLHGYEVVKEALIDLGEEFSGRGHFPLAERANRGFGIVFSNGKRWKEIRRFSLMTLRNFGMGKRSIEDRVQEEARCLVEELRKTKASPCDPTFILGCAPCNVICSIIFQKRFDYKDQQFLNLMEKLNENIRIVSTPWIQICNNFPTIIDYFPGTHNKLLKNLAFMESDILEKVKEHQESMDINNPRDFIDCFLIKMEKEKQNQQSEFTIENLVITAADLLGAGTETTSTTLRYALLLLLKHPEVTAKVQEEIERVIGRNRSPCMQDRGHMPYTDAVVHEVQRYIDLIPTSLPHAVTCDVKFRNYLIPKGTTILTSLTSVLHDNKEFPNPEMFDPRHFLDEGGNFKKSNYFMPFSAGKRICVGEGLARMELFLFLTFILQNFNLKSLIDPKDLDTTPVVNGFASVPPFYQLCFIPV
# Procedure, shortened: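 Cofactor plus test item or vehicle, in triplicate, preincubated 10 min at 37 °C; prewarmed enzyme–substrate mix added and incubated at 37 °C with shaking. Quench: acetonitrile (CYP2C19, CYP3A4) or 0.25 M Tris in 60% methanol (CYP2C9, CYP2D6). Metabolite fluorescence read; % inhibition computed against enzyme controls and enzyme-free blanks.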
# [12] = AUC in BALB/c mouse at 3 mg/kg, po by LC-MS/MS analysis; type: ADME, organism-based; conditions: in vivo
# [13] = target: CDK6/cyclin D1 (Homo sapiens, UniProt Q00534); experiment: Inhibition of CDK6/cyclin D1 (unknown origin) after 30 mins in presence of [33P]-gamma-ATP by filter binding assay; type: protein-complex assay
# CDK6/cyclin D1, sequence (P24385 whole entry): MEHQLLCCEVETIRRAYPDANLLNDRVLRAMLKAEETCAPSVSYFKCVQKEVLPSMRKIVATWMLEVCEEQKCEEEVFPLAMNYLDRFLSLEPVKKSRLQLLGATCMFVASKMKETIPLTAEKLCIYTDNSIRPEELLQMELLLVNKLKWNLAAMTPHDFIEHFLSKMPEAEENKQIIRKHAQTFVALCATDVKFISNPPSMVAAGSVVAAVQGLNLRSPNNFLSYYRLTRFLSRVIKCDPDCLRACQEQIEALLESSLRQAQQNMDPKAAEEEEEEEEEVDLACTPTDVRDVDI
# CDK6/cyclin D1, sequence (Q00534 whole entry): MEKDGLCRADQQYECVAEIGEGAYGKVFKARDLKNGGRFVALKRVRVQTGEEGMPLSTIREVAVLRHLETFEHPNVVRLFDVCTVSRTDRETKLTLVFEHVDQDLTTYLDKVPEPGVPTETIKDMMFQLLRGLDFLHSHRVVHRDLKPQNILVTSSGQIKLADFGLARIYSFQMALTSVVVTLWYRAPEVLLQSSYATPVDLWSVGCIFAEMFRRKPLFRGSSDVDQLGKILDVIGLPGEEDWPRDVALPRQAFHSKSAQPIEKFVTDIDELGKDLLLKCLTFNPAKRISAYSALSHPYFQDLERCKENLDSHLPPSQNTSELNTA
# [14] = Tmax in Sprague-Dawley rat at 30 mg/kg, po by LC-MS/MS analysis; type: ADME, organism-based; conditions: in vivo
# [15] = target: T1, CYP3A4 (Homo sapiens, UniProt P08684); experiment: Inhibition of human CYP3A4 at 2 uM using fluorogenic substrate after 30 mins by fluorometric method relative to control; type: ADME; conditions: probe fluorogenic substrate
# T1 sequence (P08684 whole entry): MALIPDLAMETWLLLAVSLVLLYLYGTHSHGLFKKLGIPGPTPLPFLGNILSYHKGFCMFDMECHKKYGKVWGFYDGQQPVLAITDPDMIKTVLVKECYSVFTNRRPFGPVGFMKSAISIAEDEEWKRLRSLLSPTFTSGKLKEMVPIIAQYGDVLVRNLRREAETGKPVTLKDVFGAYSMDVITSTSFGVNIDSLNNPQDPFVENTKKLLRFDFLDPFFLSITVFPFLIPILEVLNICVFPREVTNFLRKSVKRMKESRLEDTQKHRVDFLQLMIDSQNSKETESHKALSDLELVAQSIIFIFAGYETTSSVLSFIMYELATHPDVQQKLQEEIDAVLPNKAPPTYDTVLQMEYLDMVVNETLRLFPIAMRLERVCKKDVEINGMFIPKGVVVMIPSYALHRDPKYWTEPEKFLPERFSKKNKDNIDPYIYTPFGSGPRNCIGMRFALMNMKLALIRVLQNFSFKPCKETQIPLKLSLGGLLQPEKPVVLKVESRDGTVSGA
# [16] = Intrinsic clearance in rat hepatocytes assessed per million cells at 3 uM after 180 mins by LC-MS/MS analysis; type: ADME, cell-based, Hepatocyte; conditions: read-out: CLH
# [17] = target: CDK1/Cyclin A (Homo sapiens, UniProt P06493); experiment: Inhibition of CDK1/cyclin A (unknown origin) after 30 mins in presence of [33P]-gamma-ATP by filter binding assay; type: protein-complex assay
# CDK1/Cyclin A, sequence (P06493 whole entry): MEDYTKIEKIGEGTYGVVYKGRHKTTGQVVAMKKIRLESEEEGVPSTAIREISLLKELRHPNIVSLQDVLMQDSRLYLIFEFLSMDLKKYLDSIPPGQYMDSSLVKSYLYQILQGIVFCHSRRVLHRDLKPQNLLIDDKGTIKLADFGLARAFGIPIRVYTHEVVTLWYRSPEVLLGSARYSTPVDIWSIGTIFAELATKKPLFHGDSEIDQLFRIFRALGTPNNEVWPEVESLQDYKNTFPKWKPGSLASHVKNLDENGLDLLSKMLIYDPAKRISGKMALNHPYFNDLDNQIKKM
# CDK1/Cyclin A, sequence (P20248 whole entry, further chain): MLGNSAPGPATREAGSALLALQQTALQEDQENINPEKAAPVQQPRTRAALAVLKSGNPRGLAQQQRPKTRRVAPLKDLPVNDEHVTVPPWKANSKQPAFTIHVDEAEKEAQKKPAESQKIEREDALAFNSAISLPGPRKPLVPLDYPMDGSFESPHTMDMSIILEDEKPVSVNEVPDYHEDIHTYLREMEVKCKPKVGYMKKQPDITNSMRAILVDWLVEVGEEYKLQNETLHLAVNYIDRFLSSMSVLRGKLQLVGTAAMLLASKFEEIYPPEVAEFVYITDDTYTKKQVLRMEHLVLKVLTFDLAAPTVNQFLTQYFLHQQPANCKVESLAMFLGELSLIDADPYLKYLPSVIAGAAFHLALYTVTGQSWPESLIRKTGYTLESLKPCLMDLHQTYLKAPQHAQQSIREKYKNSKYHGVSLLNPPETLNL
# [18] = Intrinsic clearance in rat liver microsomes assessed per mg of protein at 100 uM after 30 mins by LC-MS/MS analysis; type: ADME, microsome; conditions: read-out: CLH
# [19] = system: OVCAR-5; experiment: Growth inhibition of human OVCAR5 cells after 48 hrs by MTT assay; type: functional; conditions: OVCAR-5, 48 h; procedure, shortened: as §1
# [20] = system: Mus musculus; experiment: Toxicity in CD1 nude mouse xenografted with human MOLT4 cells assessed as change in body weight at 25 to 75 mg/kg, po qd administered on day 10 to 25 post tumor inoculation; type: organism-based; conditions: in vivo
# [21] = Chemical stability of compound in SGF at pH 1.2 assessed as parent compound remaining after 8 hrs by HPLC method; type: physicochemical; conditions: read-out: Stability
# [22] = target: CDK2/Cyclin A2 (Homo sapiens, UniProt P24941); experiment: Inhibition of CDK2/cyclin A (unknown origin) using histone H1 as substrate after 30 mins in presence of [33P]-gamma-ATP by filter binding assay; type: protein-complex assay
# [23] = Elimination half life in BALB/c mouse at 10 mg/kg, po by LC-MS/MS analysis; type: ADME, organism-based; conditions: in vivo, read-out: beta t1/2 (converted)
# [24] = system: Caco-2; experiment: Growth inhibition of human Caco2 cells after 48 hrs by MTT assay; type: functional; conditions: Caco-2, 48 h; procedure, shortened: as §1
# [25] = system: MCF7; experiment: Growth inhibition of human MCF7 cells after 48 hrs by MTT assay; type: functional; conditions: MCF7, 48 h; procedure, shortened: as §1
# [26] = system: Salmonella typhimurium; experiment: Mutagenicity in Salmonella typhimurium TA1537 at 50 ug/plate in absence of liver S9 fraction by Ames test; type: toxicity; conditions: salmonella enterica subsp. enterica serovar typhimurium
# [27] = Chemical stability of compound in SIF at pH 6.8 assessed as parent compound remaining after 8 hrs by HPLC method; type: physicochemical; conditions: read-out: Stability
# [28] = system: 786-0; experiment: Growth inhibition of human 786-0 cells after 48 hrs by MTT assay; type: functional; conditions: 786-0, 48 h; procedure, shortened: as §1
# [29] = system: MOLT-4; experiment: Antitumor activity against human MOLT4 cells xenografted in CD1 nude mouse assessed as tumor growth inhibition at 50 mg/kg, po qd administered on day 10 to 25 post tumor inoculation relative to control; type: functional; conditions: MOLT-4, po, 240 h, read-out: TGI
# [30] = system: MOLT-4; experiment: Antitumor activity against human MOLT4 cells xenografted in CD1 nude mouse assessed as tumor growth inhibition at 25 mg/kg, po qd administered on day 10 to 25 post tumor inoculation; type: functional, organism-based
# [31] = target: T1, CYP3A4; experiment: Inhibition of human CYP3A4 at 2 uM using fluorogenic substrate after 5 mins by fluorometric method relative to control; type: ADME; conditions: probe fluorogenic substrate
# [32] = system: LOX IMVI; experiment: Growth inhibition of human LOXIMVI cells after 48 hrs by MTT assay; type: functional; procedure, shortened: as §1
# [33] = target: PRKCE (protein kinase C epsilon) (Homo sapiens, UniProt Q02156); experiment: Inhibition of partial length wild type human PRKCE expressed in mammalian expression system at 0.5 uM by KINOMEscan method relative to control
# PRKCE (protein kinase C epsilon), sequence (Q02156 whole entry): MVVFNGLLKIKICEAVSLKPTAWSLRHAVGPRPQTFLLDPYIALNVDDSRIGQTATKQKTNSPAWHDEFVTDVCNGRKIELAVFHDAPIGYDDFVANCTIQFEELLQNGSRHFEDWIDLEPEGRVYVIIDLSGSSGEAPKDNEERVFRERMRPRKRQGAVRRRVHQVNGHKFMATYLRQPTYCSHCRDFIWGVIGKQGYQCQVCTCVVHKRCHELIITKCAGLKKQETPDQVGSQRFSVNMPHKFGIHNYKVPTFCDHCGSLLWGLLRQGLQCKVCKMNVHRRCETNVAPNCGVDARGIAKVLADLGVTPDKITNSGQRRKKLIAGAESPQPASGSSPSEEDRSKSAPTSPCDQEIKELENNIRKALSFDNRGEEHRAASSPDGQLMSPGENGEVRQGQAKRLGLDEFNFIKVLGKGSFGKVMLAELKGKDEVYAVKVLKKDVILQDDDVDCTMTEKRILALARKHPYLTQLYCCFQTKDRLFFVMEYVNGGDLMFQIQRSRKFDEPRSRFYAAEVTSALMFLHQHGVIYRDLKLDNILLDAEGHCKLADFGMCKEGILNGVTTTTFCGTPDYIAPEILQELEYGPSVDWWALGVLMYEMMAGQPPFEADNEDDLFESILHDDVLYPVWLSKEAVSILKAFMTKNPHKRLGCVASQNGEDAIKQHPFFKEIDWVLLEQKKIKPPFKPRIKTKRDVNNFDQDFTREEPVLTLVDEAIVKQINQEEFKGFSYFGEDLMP
# Procedure, shortened: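 Competition binding screen (KINOMEscan) at 0.5 μM; primary binding read out as % of control, lower values indicating stronger interaction.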
# [34] = system: A-431; experiment: Growth inhibition of human A431 cells after 48 hrs by MTT assay; type: functional; conditions: A-431, 48 h; procedure, shortened: as §1
# [35] = system: PANC-1; experiment: Growth inhibition of human PANC1 cells after 48 hrs by MTT assay; type: functional; conditions: PANC-1, 48 h; procedure, shortened: as §1
# [36] = Cmax in BALB/c mouse at 30 mg/kg, po by LC-MS/MS analysis; type: ADME, organism-based; set-up: dose 30 mg/kg, route oral; conditions: in vivo
structure (smiles),measurement,setting,value
CN1CC[C@H](c2c(O)cc(O)c3c(=O)cc(/C=C/c4c(Cl)cccc4Cl)oc23)[C@H](O)C1,CLint,[1],19 µL/min/mg
same,LD50,[2],1000 mg/kg
same,IC50,[3],> 1 µM
same,GI50,[4],4 µM
same,Activity,[5],1.9%
same,"remaining at 24 h, 120 ug/ml",[6],100%
same,GI50 at 48 h,[7],19 µM
same,IC50,[8],0.412 µM
same,half-life,[9],0.933 h
same,Ratio,[10],4
same,IC50,[11],> 20 µM
same,AUC,[12],0.643 µM·h
same,IC50,[13],0.045 µM
same,Tmax,[14],1 h
same,"inhibition at 0.5 h, 2 µM",[15],40%
same,hepatocyte CLint at 3 µM,[16],9.2 µL/min/1e6 cells
same,IC50,[17],0.00493 µM
same,microsomal CLint at 100 µM,[18],< 13 µL/min/mg
same,GI50,[19],7 µM
same,Activity,[20],Non-Toxic
same,remaining at 8 h,[21],100%
same,IC50,[22],0.0155 to 0.016 µM
same,half-life,[23],4.65 h
same,GI50,[24],7 µM
same,GI50,[25],4 µM
same,Activity,[26],Non-Toxic
same,remaining at 8 h,[27],100%
same,GI50,[28],6 µM
same,inhibition in vivo at 50 mg/kg,[29],40 to 52%
same,TGI,[30],inactive
same,"inhibition at 5 min, 2 µM",[31],30%
same,GI50,[32],4 µM
same,inhibition at 0.5 µM,[33],> 98%
same,GI50,[34],8 µM
same,GI50,[35],4 µM
same,Cmax,[36],4.11 µM
